In brackets after ≈: the same amount, converted by molar mass.
System: Mycobacterium tuberculosis
Assay: Antimicrobial activity against multi drug-resistant Mycobacterium tuberculosis after 7 days by resazurin assay
Type: functional
Conditions: 168 h
Outline: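 Resazurin microtitre assay. Cultures were grown in Middlebrook 7H9 with 10% OADC and added to fresh medium in 96-well plates. Test compounds came from 2 mg/mL DMF stocks, with DMF-only controls. Plates were incubated 7 days at 37 °C, then resazurin was added and read after 1 h at 37 °C. MIC was the lowest concentration preventing the blue-to-pink change.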

Structure (SMILES)	MIC [µg/mL]
COc1cc(NS(=O)(=O)C2(c3ccc(Cl)cc3)CC2)ccc1-n1cnc(Cl)c1	> 50
COc1cc(NS(=O)(=O)c2ccccc2)ccc1-n1cnc(Cl)c1	25 (≈ 68.7 µM)
COc1ccc(S(=O)(=O)Nc2ccc(-n3cnc(Cl)c3)c(OC)c2)cc1OC	> 50
COc1cc(NS(=O)(=O)c2ccc([N+](=O)[O-])cc2)ccc1-n1cnc(Cl)c1	6.25 (≈ 15.3 µM)
COc1cc(NS(=O)(=O)c2cccc(C(C)C#N)c2)ccc1-n1cnc(Cl)c1 (centres undefined)	25 (≈ 60 µM)
COc1cc(NC(=O)c2ccccc2)ccc1-n1cnc(Cl)c1	25 (≈ 76.3 µM)
COc1cc(NC(=O)c2ccc([N+](=O)[O-])cc2)ccc1-n1cnc(Cl)c1	> 50
COc1cc(NC(=O)c2cccc(C(C)C#N)c2)ccc1-n1cnc(Cl)c1 (centres undefined)	> 50
COc1cc(NS(=O)(=O)c2ccc(Cl)cc2Cl)ccc1-n1cnc(Cl)c1	> 50
COc1cc(NS(=O)(=O)Cc2cccc(C(F)(F)F)c2)ccc1-n1cnc(Cl)c1	> 50
COc1cc(NS(=O)(=O)c2ccco2)ccc1-n1cnc(Cl)c1	25 (≈ 70.7 µM)
COc1cc(NS(=O)(=O)c2cc(F)cc(C(F)(F)F)c2)ccc1-n1cnc(Cl)c1	6.25 (≈ 13.9 µM)
COc1cc(NS(=O)(=O)c2ccc(C(F)(F)F)cc2)ccc1-n1cnc(Cl)c1	6.25 (≈ 14.5 µM)
COc1cc(NS(=O)(=O)c2cccc([N+](=O)[O-])c2Cl)ccc1-n1cnc(Cl)c1	25 (≈ 56.4 µM)
COc1cc(NS(=O)(=O)c2c(F)ccc(C(F)(F)F)c2Cl)ccc1-n1cnc(Cl)c1	6.25 (≈ 12.9 µM)
COc1cc(F)c(S(=O)(=O)Nc2ccc(-n3cnc(Cl)c3)c(OC)c2)c(C(F)(F)F)c1	25 (≈ 52.1 µM)
COc1cc(NS(=O)(=O)c2cccs2)ccc1-n1cnc(Cl)c1	> 50
COc1cc(NC(=O)c2ccc(Cl)cc2Cl)ccc1-n1cnc(Cl)c1	25 (≈ 63 µM)
COc1cc(NC(=O)Cc2cccc(C(F)(F)F)c2)ccc1-n1cnc(Cl)c1	> 50
COc1cc(NC(=O)c2ccco2)ccc1-n1cnc(Cl)c1	> 50
COc1cc(NC(=O)c2cc(F)cc(C(F)(F)F)c2)ccc1-n1cnc(Cl)c1	> 50
COc1cc(NC(=O)c2ccc(C(F)(F)F)cc2)ccc1-n1cnc(Cl)c1	> 50
COc1cc(NC(=O)c2cccc([N+](=O)[O-])c2Cl)ccc1-n1cnc(Cl)c1	> 50
COc1cc(NC(=O)c2c(F)ccc(C(F)(F)F)c2Cl)ccc1-n1cnc(Cl)c1	25 (≈ 55.8 µM)
COc1cc(F)c(C(=O)Nc2ccc(-n3cnc(Cl)c3)c(OC)c2)c(F)c1	> 50
COc1cc(NC(=O)c2cccs2)ccc1-n1cnc(Cl)c1	> 50
COc1cc(NC(=O)C2(c3ccc(Cl)cc3)CC2)ccc1-n1cnc(Cl)c1	25 (≈ 62.1 µM)
NNC(=O)c1ccncc1 [ISONIAZID]	12.5 (≈ 91.1 µM)
CO[C@H]1/C=C/O[C@@]2(C)Oc3c(C)c(O)c4c(O)c(c(/C=N/N5CCN(C)CC5)c(O)c4c3C2=O)NC(=O)/C(C)=C\C=C\[C@H](C)[C@H](O)[C@@H](C)[C@@H](O)[C@@H](C)[C@H](OC(C)=O)[C@@H]1C [RIFAMPIN]	25 (≈ 30.4 µM)

— ChEMBL document CHEMBL3097988, “Synthesis and characterization of new N-(4-(4-chloro-1H-imidazol-1-yl)-3-methoxyphenyl)amide/sulfonamide derivatives as possible antimicrobial and antitubercular agents” (2014)
